Assay results of several laboratories.
Cell line: Calu-3
Observed: cell growth or viability

`CCOC(=O)c1c(NCc2ccc(SC)cc2)c2cccc(C)c2[nH]c1=O` gave a CC50 of over 100 µM (MTS; 48 h).
`CCS(=O)(=O)N1CC(CC#N)(n2cc(-c3ncnc4[nH]ccc34)cn2)C1` has a CC50 of over 60 µM (resazurin).
`CN1C(=O)c2ccccc2[S+]([O-])c2cc([N+](=O)[O-])ccc2S1(=O)=O` (centres unmarked) gave a CC50 of over 100 µM (MTT; 72 h).
For `CC(C)[C@H](NC(=O)c1ccccc1NC(=O)c1ccccc1)C(=O)N[C@H](CO)C(C)C`, the CC50 was over 250 µM (MTT; 48 h).
With `COc1cc(Nc2ccnc3ccc(Br)cc23)cc(OC)c1OC` the CC50 was over 60 µM (resazurin).
`O=C1Nc2cc(C(F)(F)F)ccc2Oc2ccsc21` has a CC50 of over 100 µM (MTT; 72 h).
`CCC(CC)COC(=O)[C@H](C)N[P@](=O)(OC[C@H]1O[C@@](C#N)(c2ccc3c(N)ncnn23)[C@H](O)[C@@H]1O)Oc1ccccc1` gave a CC50 of at least 250 µM (MTT; 48 h).
`O=C(NCc1ccc(F)cc1)c1cccc(Nc2ccc(-c3ccccc3)nn2)c1` gave a CC50 of over 100 µM (MTS; 48 h).
With `CN(C)C(=O)COC(=O)Cc1ccc(OC(=O)c2ccc(NC(=N)N)cc2)cc1` the CC50 was over 200 µM (ATP luminescence).
`COc1cc2ncnc(Nc3ccc(F)c(Cl)c3)c2cc1OCCCN1CCOCC1` gave a CC50 of over 60 µM (resazurin).
`O=C(Nc1ccc2c(c1)OCO2)c1nnc(C(=O)N2CCCC(C(=O)NCc3ccccc3)C2)s1` (centres unmarked) gave a CC50 of 151 µM (MTT; 48 h).
